Key:
[1] = tested on: Hs-578T; assay: Growth inhibition of human HS578T cells; assay type: functional
[2] = tested on: MDA-MB-231; assay: Growth inhibition of human MDA-MB-231 cells; assay type: functional
[3] = tested on: MCF7; assay: Growth inhibition of human MCF7 cells; assay type: functional
[4] = tested on: DU-145; assay: Growth inhibition of human DU145 cells; assay type: functional
[5] = tested on: PC-3; assay: Growth inhibition of human PC3 cells; assay type: functional
[6] = tested on: UO-31; assay: Growth inhibition of human UO31 cells; assay type: functional
Procedure, shortened: (§1)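 Tested at the NCI in its human disease-oriented in vitro screen of 60 tumour cell lines, following the Monks et al. methods. Activity is expressed as GI50, given as log molar values.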

[7] = tested on: TK-10; assay: Growth inhibition of human TK10 cells; assay type: functional; procedure, shortened: as §1
[8] = tested on: SN12C; assay: Growth inhibition of human SN12C cells; assay type: functional; procedure, shortened: as §1
[9] = tested on: RXF 393; assay: Growth inhibition of human […] cells; assay type: functional
[10] = tested on: CAKI-1; assay: Growth inhibition of human CAKI1 cells; assay type: functional
[11] = tested on: ACHN; assay: Growth inhibition of human ACHN cells; assay type: functional
[12] = tested on: A498; assay: Growth inhibition of human A498 cells; assay type: functional
[13] = tested on: 786-0; assay: Growth inhibition of human 786-0 cells; assay type: functional
[14] = tested on: SK-OV-3; assay: Growth inhibition of human SK-OV-3 cells; assay type: functional; procedure, shortened: as §1
[15] = Growth inhibition of human OVACR8 cells; assay type: functional
[16] = Growth inhibition of human OVACR5 cells; assay type: functional
[17] = Growth inhibition of human OVACR4 cells; assay type: functional
[18] = Growth inhibition of human […] cells; assay type: functional
[19] = tested on: IGROV-1; assay: Growth inhibition of human IGROV1 cells; assay type: functional
[20] = tested on: UACC-62; assay: Growth inhibition of human UACC62 cells; assay type: functional; procedure, shortened: as §1
[21] = tested on: UACC-257; assay: Growth inhibition of human UACC257 cells; assay type: functional; procedure, shortened: as §1
[22] = tested on: SK-MEL-5; assay: Growth inhibition of human SK-MEL-5 cells; assay type: functional; procedure, shortened: as §1
[23] = tested on: SK-MEL-28; assay: Growth inhibition of human SK-MEL-28 cells; assay type: functional; procedure, shortened: as §1
[24] = tested on: SK-MEL-2; assay: Growth inhibition of human SK-MEL-2 cells; assay type: functional; procedure, shortened: as §1
[25] = tested on: M19-MEL; assay: Growth inhibition of human M19-MEL cells; assay type: functional
[26] = tested on: M14; assay: Growth inhibition of human M14 cells; assay type: functional
[27] = tested on: Malme-3M; assay: Growth inhibition of human MALME-3M cells; assay type: functional
[28] = tested on: LOX IMVI; assay: Growth inhibition of human LOX IMVI cells; assay type: functional
[29] = tested on: U-251; assay: Growth inhibition of human U251 cells; assay type: functional; procedure, shortened: as §1
[30] = tested on: SNB-75; assay: Growth inhibition of human SNB75 cells; assay type: functional; procedure, shortened: as §1
[31] = tested on: SNB-19; assay: Growth inhibition of human SNB19 cells; assay type: functional; procedure, shortened: as §1
[32] = tested on: SF-539; assay: Growth inhibition of human SF539 cells; assay type: functional; procedure, shortened: as §1
[33] = tested on: SF-295; assay: Growth inhibition of human SF295 cells; assay type: functional; procedure, shortened: as §1
[34] = tested on: SF-268; assay: Growth inhibition of human SF268 cells; assay type: functional; procedure, shortened: as §1
[35] = tested on: SW-620; assay: Growth inhibition of human SW620 cells; assay type: functional; procedure, shortened: as §1
[36] = tested on: KM-20L2; assay: Growth inhibition of human KM20L2 cells; assay type: functional
[37] = tested on: KM12; assay: Growth inhibition of human KM12 cells; assay type: functional
[38] = tested on: HT-29; assay: Growth inhibition of human HT29 cells; assay type: functional
[39] = tested on: HCT-15; assay: Growth inhibition of human HCT15 cells; assay type: functional
[40] = tested on: HCT-116; assay: Growth inhibition of human HCT116 cells; assay type: functional
[41] = tested on: HCC 2998; assay: Growth inhibition of human HCC2998 cells; assay type: functional
[42] = tested on: DLD-1; assay: Growth inhibition of human DLD1 cells; assay type: functional
[43] = tested on: COLO 205; assay: Growth inhibition of human COLO205 cells; assay type: functional
[44] = tested on: DMS-273; assay: Growth inhibition of human DMS273 cells; assay type: functional
[45] = Growth inhibition of human DMS144 cells; assay type: functional
[46] = Growth inhibition of human LXFL529 cells; assay type: functional; conditions: LXFL 529
[47] = tested on: NCI-H522; assay: Growth inhibition of human NCI-H522 cells; assay type: functional
[48] = tested on: NCI-H460; assay: Growth inhibition of human NCI-H460 cells; assay type: functional
[49] = tested on: NCI-H322M; assay: Growth inhibition of human NCI-H322M cells; assay type: functional
[50] = tested on: NCI-H23; assay: Growth inhibition of human NCI-H23 cells; assay type: functional
[51] = tested on: NCI-H226; assay: Growth inhibition of human NCI-H226 cells; assay type: functional
[52] = tested on: HOP-92; assay: Growth inhibition of human HOP92 cells; assay type: functional
[53] = tested on: HOP-62; assay: Growth inhibition of human HOP62 cells; assay type: functional
[54] = tested on: HOP-18; assay: Growth inhibition of human HOP18 cells; assay type: functional
[55] = tested on: EKVX; assay: Growth inhibition of human EKVX cells; assay type: functional
[56] = tested on: A549; assay: Growth inhibition of human A549 cells; assay type: functional
[57] = tested on: SR; assay: Growth inhibition of human SR cells; assay type: functional; procedure, shortened: as §1
[58] = Growth inhibition of human RPMI8266 cells; assay type: functional
[59] = tested on: MOLT-4; assay: Growth inhibition of human MOLT4 cells; assay type: functional
[60] = tested on: K562; assay: Growth inhibition of human K562 cells; assay type: functional
[61] = Growth inhibition of human HL60(TB) cells; assay type: functional, HL-60(TB)
[62] = tested on: CCRF-CEM; assay: Growth inhibition of human CCRF-CEM cells; assay type: functional
[63] = tested on: MDA-MB-435; assay: Growth inhibition of human MDA-MB-435 cells; assay type: functional
[64] = tested on: MDA-N; assay: Growth inhibition of human MDA-N cells; assay type: functional
[65] = tested on: BT-549; assay: Growth inhibition of human BT549 cells; assay type: functional
[66] = tested on: T47D; assay: Growth inhibition of human T47D cells; assay type: functional; procedure, shortened: as §1
[67] = Growth inhibition of human MCF7/ADR-RES cells; assay type: functional; conditions: NCI/ADR-RES
[68] = tested on: XF498; assay: Growth inhibition of human XF498 cells; assay type: functional; conditions: read-out: pLC50 (the source's name) (converted); procedure, shortened: as §1
[69] = read-out: pLC50 (the source's name) (converted)

COc1cc(C(=O)O)cc2c1[nH]c1ccccc12 [MUKOEIC ACID]
25.1 µM: GI50 [1] | GI50 [2] | GI50 [3] | GI50 [4] | GI50 [5] | GI50 [6] | GI50 [7] | GI50 [8] | GI50 [9] | GI50 [10] | GI50 [11] | GI50 [12] | GI50 [13] | GI50 [14] | GI50 [15] | GI50 [16] | GI50 [17] | GI50 [18] | GI50 [19] | GI50 [20] | GI50 [21] | GI50 [22] | GI50 [23] | GI50 [24] | GI50 [25] | GI50 [26] | GI50 [27] | GI50 [28] | GI50 [29] | GI50 [30] | GI50 [31] | GI50 [32] | GI50 [33] | GI50 [34] | GI50 [35] | GI50 [36] | GI50 [37] | GI50 [38] | GI50 [39] | GI50 [40] | GI50 [41] | GI50 [42] | GI50 [43] | GI50 [44] | GI50 [45] | GI50 [46] | GI50 [47] | GI50 [48] | GI50 [49] | GI50 [50] | GI50 [51] | GI50 [52] | GI50 [53] | GI50 [54] | GI50 [55] | GI50 [56] | GI50 [57] | GI50 [58] | GI50 [59] | GI50 [60] | GI50 ([61]; HL-60) | GI50 [62] | GI50 [63] | GI50 [64] | GI50 [65] | GI50 [66] | GI50 [67]

C=C(C)C1CC2(C)CC1c1c(c(C)cc3c1[nH]c1ccccc13)O2 (stereo not given)
> 25.1 µM: CC50 [1, 69] | CC50 [2, 69] | CC50 [3, 69] | CC50 [4, 69] | CC50 [5, 69] | CC50 [6, 69] | CC50 [7, 69] | CC50 [8, 69] | CC50 [9, 69] | CC50 [10, 69] | CC50 [11, 69] | CC50 [12, 69] | CC50 [13, 69] | CC50 [14, 69] | CC50 [15, 69] | CC50 [16, 69] | CC50 [17, 69] | CC50 [18, 69] | CC50 [19, 69] | CC50 [20, 69] | CC50 [21, 69] | CC50 [22, 69] | CC50 [23, 69] | CC50 [24, 69] | CC50 [25, 69] | CC50 [26, 69] | CC50 [27, 69] | CC50 [28, 69] | CC50 [68] | CC50 [29, 69] | CC50 [30, 69] | CC50 [31, 69] | CC50 [32, 69] | CC50 [33, 69] | LC50 [34] | LC50 [35] | CC50 [36, 69] | CC50 [37, 69] | LC50 [38] | CC50 [39, 69] | CC50 [40, 69] | LC50 [41] | LC50 [42] | LC50 [43] | LC50 [44] | LC50 [45] | LC50 [46] | CC50 [47, 69] | LC50 [48] | LC50 [49] | LC50 [50] | LC50 [51] | CC50 [52, 69] | LC50 [53] | CC50 [54, 69] | CC50 [55, 69] | LC50 [56] | LC50 [57] | CC50 [58, 69] | LC50 [59] | LC50 [60] | CC50 ([61]; HL-60, read-out: pLC50 (the source's name) (converted)) | LC50 [62] | LC50 [63] | CC50 [64, 69] | LC50 [65] | LC50 [66] | CC50 [67, 69]

From ChEMBL document CHEMBL1142636 (2000)
